Mcl1-Noxa inh: Mcl-1/Noxa interaction inhibition; Q07820; TR-FRET Mcl-1/Noxa peptide binding, 2 h; inhibition, % at 21.7 µM; 220,000 tested, 1.5% active; AID 1022;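 active means compounds that cut the protein-peptide binding signal by more than 50% relative to plate controls in a single-dose test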;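 further: His-tagged Mcl-1 with rhodamine Noxa BH3 peptide and terbium anti-His antibody; 0% = Mcl-1 plus Noxa peptide wells and 100% = peptide-only wells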
Calb biofilm kill: mixtures killing C. albicans biofilm | C. albicans biofilm persisters + clotrimazole, fluorescence viability; primary screen in compound mixtures of four per well | 120,000 tested, 0.02% active | AID 1242 | inhibition, % at 7.6 µM;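 active means inhibition above 30.3% in the primary screen of four-compound pools, then above 30% when the compound was retested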;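 further: compounds exposed to preformed 24 h biofilms for 48 h; 0% = untreated biofilm control and 100% = clotrimazole plus chlorhexidine kill blank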
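Test system: C. albicans biofilms. Buffer or medium: RPMI/MOPS medium, pH 7.0. Timing: 48 h compound exposure at 37 °C. Technique: Alamar Blue fluorescence. Evaluation: percent inhibition of biofilm viability.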
Mcl1-Bid inh: disrupts binding of human Mcl-1 to Bid peptide | Q07820 | TR-FRET Mcl-1/Bid-Dy647 peptide binding, 1536-well | inhibition, % at 21.7 µM | 220,000 tested, 0.97% active;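 active means compounds that cut the binding signal by more than half at the single screening dose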;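 further: His-tagged Mcl-1 with europium anti-His antibody binding Bid BH3 peptide; 0% = Mcl-1 plus peptide wells and 100% = peptide-only wells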
14-3-3 Bad PPI: disrupts binding of bovine 14-3-3 zeta to phospho-Bad peptide; P63103; TR-FRET 14-3-3zeta/Dy647-pBad peptide displacement, 1 h; inhibition, % at 21.7 µM; 220,000 tested, 0.71% active; AID 781;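 active means inhibition above about 70%, limit read from the data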;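 further: 0% = full 14-3-3 plus peptide FRET controls and 100% = background without 14-3-3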
Bim-Mcl-1: inhibitors of Bim-Mcl-1 interaction, human; Bead-based flow cytometry, Bim peptide-Mcl-1 binding; inhibition, % at 10 µM; 190,000 tested, 0.1% active; in the data active means inhibition above about 40%;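 further: 0% = no compound tracer wells and 100% = peptide blocker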
Hck Nef HTS: human Hck-Nef kinase inhibition. P08631. Recombinant Hck-YEEI plus Nef, Z-Lyte FRET kinase assay. inhibition, % at 20 µM. 220,000 tested, 0.68% active;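 active means Hck-Nef kinase inhibition above about 50%, limit read from the data; inactive means inhibition below that limit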;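 further: 0% = DMSO with Hck plus Nef and 100% = Hck alone without Nef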
Target sequence (P08631 whole entry, looked up): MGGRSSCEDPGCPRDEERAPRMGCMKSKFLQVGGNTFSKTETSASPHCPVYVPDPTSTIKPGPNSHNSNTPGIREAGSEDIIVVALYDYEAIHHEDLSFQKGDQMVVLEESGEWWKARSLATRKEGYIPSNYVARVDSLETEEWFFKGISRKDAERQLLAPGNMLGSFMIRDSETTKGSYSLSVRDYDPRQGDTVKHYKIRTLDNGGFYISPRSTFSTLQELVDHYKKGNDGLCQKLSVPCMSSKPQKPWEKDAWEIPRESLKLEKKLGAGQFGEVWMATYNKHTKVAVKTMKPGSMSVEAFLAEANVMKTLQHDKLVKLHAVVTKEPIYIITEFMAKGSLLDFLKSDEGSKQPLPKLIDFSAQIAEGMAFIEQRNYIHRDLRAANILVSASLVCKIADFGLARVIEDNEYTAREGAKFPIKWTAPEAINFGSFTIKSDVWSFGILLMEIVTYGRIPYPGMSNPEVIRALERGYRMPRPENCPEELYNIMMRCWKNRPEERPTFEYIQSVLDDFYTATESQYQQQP
Active calls of the source: *; / = not tested or not shown; [ ] = another dose, or the depositor's remark. This is a sample that favours compounds with a hit; in the whole collection about 3.2% have one here.

SMILES	Mcl1-Noxa inh	Calb biofilm kill	Mcl1-Bid inh	14-3-3 Bad PPI	Bim-Mcl-1	Hck Nef HTS
CCOC(=O)c1ccc(S(=O)(=O)N2CCN(S(=O)(=O)CC)CC2)cc1	-2.0	/	5.0	6.1	-7.0	3.1
CCN(CC)c1ccc(NC(=S)Nc2ccc(F)cc2)cc1	12.3	38.0	-53.6	-10.6	-6.0	23.3
Cc1nc2ccccc2n1C(=O)c1ccccc1[N+](=O)[O-]	-1.0	15.1	52.3*	9.6	-4.0	0.6
CC1=C(C(N)=O)C(c2ccc(Cl)cc2)NC(=O)N1 (stereo not drawn)	5.4	/	-13.8	-10.2	-3.0	1.4
O=C(COc1ccc(S(=O)(=O)N2CCCC2)cc1Cl)NC1CC1	8.7	/	95.2*	-2.6	-1.0	0.7
COc1cc(/C=N/NC(=O)c2sc(N)c(C#N)c2C)ccc1O	-10.9	/	-23.6	7.2	-2.0	7.8
Cc1ccc(C)c(NC(=O)CCC(=O)N/N=C/c2cc([N+](=O)[O-])ccc2O)c1	-23.5	22.7	-40.6	-13.1	-1.0	21.0
COc1ccc2cc3c(N)nn(C(=O)c4ccccc4[N+](=O)[O-])c3nc2c1	27.0	21.7	-5.3	-9.1	0.0	1.2
NC(=O)C(CC(=O)O)NC(=O)[C@@H]1CCCNc2c(I)cc([N+](=O)[O-])cc2C(=O)N[C@@H](CO)C(=O)N[C@@H](Cc2ccc(O)cc2)C(=O)N1 (stereo partly drawn)	26.1	17.8	11.5	-5.4	-1.0	-2.9
CCOC(=O)c1c(-c2ccco2)csc1NC(=O)CSc1nnc(N)s1	29.8	/	80.4*	0.0	0.0	-0.3
CCOC(=O)c1c(NC(=O)CN2C(=O)CN(C)C2=O)sc(C)c1C	12.9	13.8	-19.1	-14.0	-4.0	22.0
O=C(N/N=C/c1cccc(F)c1)c1cc(-c2ccco2)nc2ccccc12	90.5*	/	-18.6	24.3	-2.0	26.0
O=C(COC(=O)c1cc(-c2ccc(F)cc2)nc2ccccc12)NCC1CCCO1 (stereo not drawn)	-5.5	18.0	-21.4	-3.7	2.0	15.4
COc1cccc2c(=O)c(C/C=C(/C)Cl)c(C)[nH]c12	10.9	/	91.6*	4.6	0.0	1.6
COc1cccc2sc(/N=C/N(C)C)nc12	26.0	6.0	55.6*	13.5	/	-10.3
O=C(Nc1ccc(N2CCCC2)cc1)c1ccccc1F	82.4*	14.2	-30.4	4.4	-5.0	3.5
Cc1cccc(C(=O)N2CCc3cc(-c4nc(NC(=O)Cn5nnc6ccccc6c5=O)sc4C)ccc32)c1	50.8*	11.9	66.5*	11.6	-4.0	10.7
CCCC(=O)Nc1ccc(NC(=S)NC(=O)c2cccs2)cc1	20.5	17.9	-34.0	-13.4	0.0	19.8
COC(=O)c1c(-c2cccnc2)csc1NC(=O)c1cc(C)on1	57.5*	/	-8.0	2.6	-3.0	9.3
CC(=O)N1CCC2(CC1)C/C(=N\NC(=S)Nc1ccc(C)cc1)c1cc(O)ccc1O2	-22.1	8.6	-100.6	-20.2	-4.0	26.3
CCC1COC(c2cccn2Cc2ccccc2Cl)=N1 (stereo not drawn)	12.4	5.9	-9.9	-0.3	2.0	11.8
O=C(COC(=O)c1cc(-c2ccco2)nc2ccccc12)NCc1ccc2c(c1)OCO2	75.9*	/	22.4	9.2	1.0	8.7
COc1ccc(CCNS(=O)(=O)c2ccc3c(c2)CCN3C(=O)CCC(=O)O)cc1OC	-3.0	/	-28.1	2.2	0.0	-3.2
NC(N)=N/N=C/c1ccc(OCc2ccc(Cl)cc2)cc1	-3.1	/	-44.2	86.6*[fluorescence artefact?]	2.0	7.2
CN(Cc1cccnc1)Cc1cn[nH]c1-c1ccc(-c2ccccc2)cc1	5.5	22.1	-33.9	-3.8	/	-4.6
CC(=O)Nc1sc(N/N=C\c2ccccc2Cl)nc1-c1cccs1	61.1*	12.2	7.4	12.3	-2.0	10.7
CCOC(=O)c1c(OCC)[nH]c2c1cc(O)c1ccccc12	75.0*	/	-23.0	3.4	8.0	3.2
O=C(N/N=C/c1cccnc1)C(O)c1ccccc1 (stereo not drawn)	5.0	22.1	-21.3	-2.2	0.0	0.6
CCN(C(=O)C1CCCCC1)c1nnc(-c2cccnc2)s1	22.7	/	-6.4	76.6*	2.0	0.2
O=C(N/N=C/c1ccc2cccnc2c1)c1ccco1	11.7	16.0	-4.4	61.3	-7.0	5.4

Assay outcomes as filed in PubChem.
